# Assay results: ChEMBL document CHEMBL4814013, “Scaffold repurposing of fendiline: Identification of potent KRAS plasma membrane localization inhibitors” (Eur J Med Chem, 2021)
# The source made the active and inactive calls. The rule behind the calls is not given here.
# Key:
# [1] = tested on: MDCK; assay: Cytotoxicity against dog MDCK cells at 30 uM; type: functional, cell-based; conditions: Canis lupus familiaris
# [2] = tested on: MDCK; assay: Inhibition of ASM in dog MDCK cells co-expressing recombinant full length mGFP-tagged KRAS G12V mutant and mCherry-CAAX assessed as reduction in plasma membrane localization of KRAS mutant at 1 uM incubated for 48 hrs followed by incubation with recombinant ASM in continued presence of compound for 60 mins by confocal microscopic analysis; type: cell membranes; conditions: Canis lupus familiaris, time 49.0 hrs
# Summary of the method: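 MDCK cells stably co-expressing mGFP-KRAS G12V and mCherry-CAAX seeded on glass coverslips and grown 48 h with or without compound. Medium then replaced with fresh medium containing 2 units/mL recombinant ASM, drug continued, for 60 min. Cells mounted in mowiol and imaged by confocal microscopy. Mislocalization scored by Manders coefficient.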
# [3] = tested on: MEF; assay: Antiproliferative activity against mouse MEF cells expressing KRAS G12V mutant assessed as reduction in cell growth incubated for 72 hrs by CyQuant proliferation assay; type: functional, cell-based
# Summary of the method: (§1)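 Cells seeded in 96-well plates; after 24 h fresh growth medium with 0.1% DMSO vehicle or drug added (highest dose 30 µM for cancer lines), grown 72 h at 37 °C, 5% CO2. Live cell number measured by CyQUANT fluorescence. IC50 from three independent experiments. MEFs were isogenic lines carrying oncogenic BRAF or KRAS.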
# [4] = tested on: MEF; assay: Antiproliferative activity against mouse MEF cells expressing KRAS G12D mutant assessed as reduction in cell growth incubated for 72 hrs by CyQuant proliferation assay; type: functional, cell-based; summary of the method: as §1
# [5] = tested on: BXPC-3; assay: Antiproliferative activity against human BXPC-3 cells expressing wild type KRAS assessed as reduction in cell growth incubated for 72 hrs by CyQuant proliferation assay; type: functional, cell-based; conditions: BXPC-3, 72 h; summary of the method: as §1
# [6] = Antiproliferative activity against human MOH cells expressing KRAS mutant assessed as reduction in cell growth incubated for 72 hrs by CyQuant proliferation assay; type: functional, cell-based; summary of the method: as §1
# [7] = tested on: Ishikawa; assay: Antiproliferative activity against human Ishikawa cells expressing wild type KRAS assessed as reduction in cell growth incubated for 72 hrs by CyQuant proliferation assay; type: functional, cell-based; summary of the method: as §1
# [8] = tested on: SK-CO-1; assay: Antiproliferative activity against human SK-CO-1 cells expressing mutant KRAS assessed as reduction in cell growth incubated for 72 hrs by CyQuant proliferation assay; type: functional, cell-based; conditions: SK-CO-1, 72 h; summary of the method: as §1
# [9] = tested on: NCI-H1975; assay: Antiproliferative activity against human NCI-H1975 cells expressing wild type KRAS assessed as reduction in cell growth incubated for 72 hrs by CyQuant proliferation assay; type: functional, cell-based; conditions: NCI-H1975, 72 h; summary of the method: as §1
# [10] = tested on: ESS-1; assay: Antiproliferative activity against human ESS-1 cells expressing wild type KRAS assessed as reduction in cell growth upto 30 uM incubated for 72 hrs by CyQuant proliferation assay; type: functional, cell-based; conditions: dose microM <=30, time 72.0 hrs; summary of the method: as §1
# [11] = tested on: MIA PaCa-2; assay: Antitumor activity against human MIA PaCa-2 cells harboring KRAS mutant xenografted in nu/nu mouse assessed as reduction in tumor growth at 2.5 to 5 mg/kg, ip administered once daily for 5 days with 2 days break by caliper analysis; type: functional, organism-based; conditions: dose 2.5-5 mg/kg, time 5.0 day
# Summary of the method: (§2)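 Female nu/nu mice given 2 × 10⁶ early-passage MiaPaCa-2 cells subcutaneously in the right flank, randomized 10 per group. Dosing began when tumors reached 100 mm³: 1, 2.5 or 5 mg/kg i.p. daily for 5 days with 2 days off, vehicle DMSO. Caliper readings every 3–4 days, V = 0.52 × length × width². Animals sacrificed when any tumor reached 1500 mm³.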
# [12] = Toxicity in nu/nu mouse xenografted with human MIA PaCa-2 cells assessed as effect on body weight at 1 to 5 mg/kg, ip administered once daily for 5 days with 2 days break; type: organism-based; conditions: in vivo, 120 h, dose 1-5 mg/kg, time 5 day
# [13] = tested on: Mus musculus; assay: In vivo inhibition of Ca2+ channel in nu/nu mouse xenografted with human MIA PaCa-2 cells harboring KRAS mutation assessed as blood vessel dialation in tumor at 1 to 5 mg/kg, ip administered once daily for 5 days with 2 days break by immunostaining; type: functional, organism-based; conditions: dose 1-5 mg/kg, time 5.0 day
# [14] = tested on: MIA PaCa-2; assay: Antiproliferative activity against human MIA PaCa-2 cells expressing KRAS mutant assessed as reduction in cell growth incubated for 72 hrs by CyQuant proliferation assay; type: functional, cell-based; conditions: MIA PaCa-2, 72 h; summary of the method: as §1
# [15] = tested on: HEC-1-A; assay: Antiproliferative activity against human HEC-1-A cells expressing mutant KRAS assessed as reduction in cell growth incubated for 72 hrs by CyQuant proliferation assay; type: functional, cell-based; summary of the method: as §1
# [16] = tested on: HEC-1B cell line; assay: Antiproliferative activity against human HEC-1B cells expressing mutant KRAS assessed as reduction in cell growth incubated for 72 hrs by CyQuant proliferation assay; type: functional, cell-based; summary of the method: as §1
# [17] = tested on: Caco-2; assay: Antiproliferative activity against human Caco-2 cells expressing wild type KRAS assessed as reduction in cell growth incubated for 72 hrs by CyQuant proliferation assay; type: functional, cell-based; conditions: Caco-2, 72 h; summary of the method: as §1
# [18] = tested on: NCI-H1299; assay: Antiproliferative activity against human NCI-H1299 cells expressing wild type KRAS assessed as reduction in cell growth incubated for 72 hrs by CyQuant proliferation assay; type: functional, cell-based; conditions: NCI-H1299, 72 h; summary of the method: as §1
# [19] = tested on: MIA PaCa-2; assay: Antitumor activity against human MIA PaCa-2 cells harboring KRAS mutant xenografted in nu/nu mouse assessed as reduction in tumor growth at 1 to 5 mg/kg, ip administered once daily for 5 days with 2 days break by caliper analysis; type: functional, organism-based; conditions: dose 1-5 mg/kg, time 5.0 day; summary of the method: as §2
# [20] = tested on: BXPC-3; assay: Antitumor activity against human BXPC-3 cells harboring wild type KRAS xenografted in nu/nu mouse assessed as reduction in tumor growth at 1 mg/kg, ip administered once daily for 5 days with 2 days break by caliper analysis; type: functional, organism-based; conditions: time 5.0 day
# Summary of the method: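 BxPC3 xenografts in nu/nu mice dosed i.p. with compound or DMSO vehicle on a schedule of daily for 5 days and 2 days off. Tumor size measured by external caliper every 3–4 days.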
IC50 [14] [µM],IC50 [17] [µM],IC50 [18] [µM],Compound,Activity [1],inhibition [2],IC50 [3] [µM],IC50 [4] [µM],IC50 [5] [µM],IC50 [6] [µM],IC50 [7] [µM],IC50 [8] [µM],IC50 [9] [µM],Activity [10],Activity [11],Activity [12],inhibition [13],IC50 [15] [µM],IC50 [16] [µM],Activity [19],Activity [20]
,,,COc1ccc([C@@H](C)N(CC=C(c2ccccc2)c2ccccc2)CCCN2CCN(C)CC2)cc1,Active,inactive,2.9,2.4,5.3,3.8,11,3.5,> 30,inactive,Active,Non-Toxic,inactive,,,,
3.1,4.2,8,COc1ccc([C@@H](C)N(CC=C(c2ccccc2)c2ccccc2)CCN2CCCC2)cc1,Active,inactive,2.6,3.9,5.5,3.6,17.3,3,> 30,inactive,,Non-Toxic,inactive,2.3,3,Active,inactive
